DAGLB inh: blocks human DAGLB lipase activity | Q8NCG7 | HEK293T DAGLB membrane lysate, EnzChek fluorogenic substrate | inhibition, % at 5.17 µM | 340,000 tested, 0.059% active | AID 504411; in the data active = inhibition above about 34%
ABHD4 inh: inhibits mouse alpha/beta hydrolase domain 4 | purified mABHD4, FP-Rh probe fluorescence polarization | 370,000 tested, 0.54% active | inhibition, % at 8.92 µM | Q8VD66;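 active = inhibition exceeding the mean over every tested compound plus 3 SD, cut at about 30% in these data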
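System: mouse ABHD4 enzyme, wild type / Medium: HEPES pH 7.0, NaCl, Pluronic buffer / Reagent: FP-Rh activity-based fluorescent probe / Control set: S159A mutant high control, sample median low control / Detection: fluorescence polarization with parallel and perpendicular emission, 525/598 nm / Schedule: 45 min + 60 min at 25 °C / Compound dosing: 8.92 µM, single dose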
TCR CD3 inh: inhibitors of human TCR-CD3 interaction; TAMRA-labeled TCR probe fluorescence, biochemical; inhibition, % at 9.4 µM; 360,000 tested, 0.37% active; in the data active = inhibition above about 19%;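 also: recombinant mutant TCR 2C K166C tagged with TAMRA read by polarization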
HTRA1 inhibitor: HTRA1 (human) protease inhibition; recombinant HTRA1, FP-rhodamine activity-based probe, fluorescence polarization; inhibition, % at 5.96 µM; 340,000 tested, 0.5% active; in the data active = inhibition above about 36%
SIAE inh: inhibitors of human sialic acid acetylesterase SIAE; 370,000 tested, 0.69% active; inhibition, % at 9.66 µM; AID 1053197; Q9HAT2; SIAE FP-Rh probe binding, fluorescence polarization;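 active = inhibition above a cutoff: mean of compounds within the control limits plus 3 SD of those, cut at about 17% in these data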
A number is an active result; n = inactive; x = not tested or not shown. Compounds with a hit are over-represented: about 1.5% of the library has one in this group of screens.

SMILES	DAGLB inh	ABHD4 inh	TCR CD3 inh	HTRA1 inhibitor	SIAE inh
O=C(/C=C/c1ccccc1)NC(NC(=S)Nc1ccc(Cl)cc1)C(Cl)(Cl)Cl (configuration not stated)	n	n	25.6	n	n
C[C@@H]1ON(C)[C@H]2C[C@H]3c4[nH]c5c(-c6ccccc6)cccc5c4CCN3C[C@@H]12	x	n	n	x	n
Cc1ccc(NC(=O)N2CCC(c3nc4ccc(Cl)cc4[nH]3)CC2)cc1F	x	n	x	x	n
COC(=O)Cc1cc(=O)n(-c2nc3ccccc3[nH]2)[nH]1	n	n	21.9	n	n
CC1=NC2=CC=CC3=NC(C(Cl)(Cl)Cl)=NC(=N1)N23	x	n	n	x	n
CC1=C(C#N)C(=O)NC(=O)/C1=C\c1ccc(-c2cc(C)c(C)cc2[N+](=O)[O-])o1	n	40.8	n	n	n
COc1ccc(Nc2nc3ccccc3s2)cc1	n	n	n	n	n
O=C(CN1C2=NCCN2c2ccccc21)c1ccc2c(c1)OCO2	n	n	n	n	19.5
Cc1ccc2c(c1C)NC(C(=O)O)C1CC=CC21 (configuration not stated)	n	x	x	51.1	x
CCC(COC(=O)c1ccccc1)Oc1cc(NCc2ccccc2)c2ncn(C(C)C)c2c1 (configuration not stated)	n	31.0	n	n	n
O=C(CSc1ccccn1)Nc1ccc2c(c1)C(=O)c1ccccc1C2=O	n	n	n	n	n
O=C(N[C@H](Cc1ccccc1)C(=O)N1CCN(c2ccc(Cl)cn2)CC1)[C@H]1O[C@@H](n2ccc(=O)[nH]c2=O)[C@H](O)[C@@H]1O	x	n	n	x	n
Cc1ccc(N2C(=O)c3cccc4c(N)ccc(c34)C2=O)c2cccnc12	n	n	n	n	n
Cc1[nH]c2ccccc2c1CC#N	n	n	n	n	n
Cc1nn(-c2ccccc2)c(Cl)c1/C=N/NC(=O)c1cccnc1	n	n	n	n	n
O=C(O)c1cc(O)c2c(c1)C(=O)c1cccc(O)c1C2=O	n	98.5	n	n	n
C=CCN1C(=O)[C@H](CC(=O)NCC23CC4CC(CC(C4)C2)C3)[C@@]2(C(=O)OC)CCCCC=C12	x	n	x	x	n
COc1cc(OC)c(NC(=O)CN(C)S(=O)(=O)c2ccc3[nH]c(=O)oc3c2)cc1Cl	n	n	20.2	n	n
Nc1ccc2cccc(O)c2c1	n	48.2	n	n	n
Cc1cc(=O)oc2c3c(ccc12)OC/C3=N/N	n	n	22.4	n	n
c1ccc(Cn2ccc3ccc(-c4ccc5ccn(Cc6ccc7ccccc7c6)c5c4)cc32)cc1	x	n	x	x	n
N#Cc1sc2nc(-c3ccccc3)cc(-c3ccco3)c2c1N	n	n	n	42.7	n
O=C(O)C1Nc2c(C(F)(F)F)ccc(Cl)c2C2C=CCC12 (configuration not stated)	n	35.9	n	n	n
O=C(NCCc1ccccc1)c1ccc(=O)oc1	n	n	n	n	n
O=C(Nc1ccccc1C(F)(F)F)OC1CCC12CCC(c1ccccc1)CC2 (configuration not stated)	x	n	x	x	n
SMILES	DAGLB inh	ABHD4 inh	TCR CD3 inh	HTRA1 inhibitor	SIAE inh
Cc1ccc(-c2csc(NC(=O)c3ccc(Br)cc3)c2C(=O)O)cc1	n	n	n	n	n
O=[N+]([O-])c1ccc(COc2cccc(CNc3ccc(F)cc3)c2)cc1	n	n	n	n	n
CNC(=O)C1(CC(C)C)C=CCN1C(C)=O (configuration not stated)	n	n	n	n	17.2
COC(=O)C1=C(C)N(C)C(=NCc2ccccc2)NC1CCc1ccccc1 (configuration not stated)	x	n	n	x	n
Cc1ccccc1C1CC(=O)Oc2cc(O)ccc21 (configuration not stated)	n	x	x	52.8	x
CC(C)CC1NC(=O)N(CC(=O)N2c3ccccc3NC(=O)C2(C)C)C1=O (configuration not stated)	n	n	n	n	20.2
N#CC(c1ccc(Cl)cc1)c1ccc2c(C(F)(F)F)cc(C(F)(F)F)nc2n1 (configuration not stated)	n	n	n	n	22.8
COc1ccccc1C(=O)Nc1ccc(S(=O)(=O)Nc2cc(C)on2)cc1	n	n	n	n	26.9

Assay outcomes: PubChem BioAssay, The Scripps Research Institute Molecular Screening Center
